Converted amounts (≈) assume the structure as drawn.
Experiments:
Pseudomonas aeruginosa [1] = test: Antibacterial activity against Pseudomonas aeruginosa NCTC 13437 assessed as bacterial growth inhibition incubated for overnight by microbroth dilution method; assay type: functional
Procedure, shortened: (§1)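 Broth microdilution in Tryptic Soy Broth. DMSO stocks were diluted in TSB as 2-fold series. Overnight TSB cultures were back-diluted to OD 0.01 and mixed 1:1 with compound. Incubation was overnight at 37 °C. MIC was the lowest concentration without visible growth (<0.1 OD600). DMSO vehicle was checked at equivalent concentrations.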

Escherichia coli [2] = test: Antibacterial activity against Escherichia coli NCTC 12923 assessed as bacterial growth inhibition incubated for overnight by microbroth dilution method; assay type: functional; procedure, shortened: as §1
Enterococcus faecium = test: Antibacterial activity against vancomycin resistant Enterococcus faecium NCTC 12204 assessed as bacterial growth inhibition incubated for overnight by microbroth dilution method; assay type: functional
Procedure, shortened: (§2)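 Microbroth dilution in Tryptic Soy Broth. DMSO stocks were diluted in TSB as 2-fold series. Overnight TSB cultures were back-diluted to OD 0.01 and mixed 1:1 with compound. Incubation was overnight at 37 °C. MIC is the lowest concentration with no visible growth (<0.1 OD600). DMSO at equivalent concentrations was checked.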

Klebsiella pneumoniae [3] = test: Antibacterial activity against ESBL Klebsiella pneumoniae NCTC 13368 assessed as bacterial growth inhibition incubated for overnight by microbroth dilution method
Klebsiella pneumoniae [4] = test: Antibacterial activity against Klebsiella pneumoniae M6 assessed as bacterial growth inhibition incubated for overnight by microbroth dilution method
Enterococcus faecalis [5] = test: Antibacterial activity against vancomycin sensitive Enterococcus faecalis NCTC 775 assessed as bacterial growth inhibition incubated for overnight by microbroth dilution method
Enterococcus faecalis [6] = test: Antibacterial activity against vancomycin resistant Enterococcus faecalis NCTC 12201 assessed as bacterial growth inhibition incubated for overnight by microbroth dilution method; assay type: functional; procedure, shortened: as §2
Staphylococcus aureus [7] = test: Antibacterial activity against methicillin resistant Staphylococcus aureus USA 300 assessed as bacterial growth inhibition incubated for overnight by microbroth dilution method; assay type: functional; procedure, shortened: as §2
Acinetobacter baumannii [8] = test: Antibacterial activity against Acinetobacter baumannii ATCC 17978 assessed as bacterial growth inhibition incubated for overnight by microbroth dilution method; assay type: functional; procedure, shortened: as §1
Staphylococcus aureus [9] = test: Antibacterial activity against methicillin resistant Staphylococcus aureus NCTC 13616 assessed as bacterial growth inhibition incubated for overnight by microbroth dilution method; assay type: functional; procedure, shortened: as §2
Acinetobacter baumannii [10] = test: Antibacterial activity against Acinetobacter baumannii AYE assessed as bacterial growth inhibition incubated for overnight by microbroth dilution method; assay type: functional; procedure, shortened: as §1
Staphylococcus aureus [11] = test: Antibacterial activity against methicillin sensitive Staphylococcus aureus ATCC 9144 assessed as bacterial growth inhibition incubated for overnight by microbroth dilution method; assay type: functional; procedure, shortened: as §2
Pseudomonas aeruginosa [12] = test: Antibacterial activity against Pseudomonas aeruginosa PAO1 assessed as bacterial growth inhibition incubated for overnight by microbroth dilution method; assay type: functional; procedure, shortened: as §1
Staphylococcus aureus [13] = test: Antibacterial activity against methicillin sensitive Staphylococcus aureus 1199B assessed as bacterial growth inhibition incubated for overnight by microbroth dilution method; assay type: functional; procedure, shortened: as §2
Pseudomonas aeruginosa [14] = test: Synergistic antibacterial activity against Pseudomonas aeruginosa NCTC 13437 assessed as fold change in rifampicin MIC at <=0.25 times MIC incubated for overnight by microbroth dilution checkerboard assay relative to rifampicin alone; assay type: functional
Procedure, shortened: (§3)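 Checkerboard microdilution in Tryptic Soy Broth, run like the MIC assay. Overnight TSB cultures were back-diluted to OD 0.01 and added 1:1 to the combined two-fold series of both agents, then incubated overnight at 37 °C. Growth/no-growth was called at <0.1 OD600. MICs alone were read on the same plates. FIC index came from the most synergistic well; three independent repeats, mean ± SD.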

Acinetobacter baumannii [15] = test: Synergistic antibacterial activity against Acinetobacter baumannii ATCC 17978 assessed as fold change in rifampicin MIC at <=0.25 times MIC incubated for overnight by microbroth dilution checkerboard assay relative to rifampicin alone; assay type: functional
Procedure, shortened: (§4)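 Checkerboard microdilution under MIC conditions (TSB, overnight, 37 °C). Two-fold series of each agent were combined on one plate before bacteria were added, and single-agent MICs were measured on the same plate. FIC = sum of combination MIC/alone MIC for each agent, taken from the most synergistic well. Three independent repeats, mean ± SD. ≤0.5 was taken as strong synergy and 0.5–<1 as weak.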

Klebsiella pneumoniae [16] = test: Synergistic antibacterial activity against […] Klebsiella pneumoniae M6 assessed as rifampicin MIC at <=0.25 times MIC incubated for overnight by microbroth dilution checkerboard assay; assay type: functional
Procedure, shortened: (§5)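 Checkerboard run under the MIC conditions (TSB, overnight, 37 °C). Antibiotic and lipoguanidine 2-fold series were combined on one plate before bacteria were added. Growth/no-growth was scored as for the MIC (<0.1 OD600). Single-agent MICs were measured on the same plates. Three independent repeats were done.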

Escherichia coli [17] = test: Synergistic antibacterial activity against Escherichia coli NCTC 12923 assessed as fold change in rifampicin MIC at <=0.25 times MIC incubated for overnight by microbroth dilution checkerboard assay relative to rifampicin alone; assay type: functional; procedure, shortened: as §4
Acinetobacter baumannii [18] = test: Synergistic antibacterial activity against Acinetobacter baumannii AYE assessed as rifampicin MIC at <=0.25 times MIC incubated for overnight by microbroth dilution checkerboard assay; assay type: functional; procedure, shortened: as §4
Escherichia coli [19] = test: Synergistic antibacterial activity against Escherichia coli NCTC 12923 assessed as rifampicin MIC at <=0.25 times MIC incubated for overnight by microbroth dilution checkerboard assay; assay type: functional; procedure, shortened: as §4
Pseudomonas aeruginosa [20] = test: Synergistic antibacterial activity against Pseudomonas aeruginosa PAO1 assessed as fold change in rifampicin MIC at <=0.25 times MIC incubated for overnight by microbroth dilution checkerboard assay relative to rifampicin alone; assay type: functional; procedure, shortened: as §3
Klebsiella pneumoniae [21] = test: Synergistic antibacterial activity against Klebsiella pneumoniae NCTC 13368 assessed as fold change in rifampicin MIC at <=0.25 times MIC incubated for overnight by microbroth dilution checkerboard assay relative to rifampicin alone; assay type: functional; procedure, shortened: as §5
Pseudomonas aeruginosa [22] = test: Synergistic antibacterial activity against Pseudomonas aeruginosa PAO1 assessed as rifampicin MIC at <=0.25 times MIC incubated for overnight by microbroth dilution checkerboard assay; assay type: functional; procedure, shortened: as §3
Acinetobacter baumannii [23] = test: Synergistic antibacterial activity against Acinetobacter baumannii ATCC 17978 assessed as rifampicin MIC at <=0.25 times MIC incubated for overnight by microbroth dilution checkerboard assay; assay type: functional; procedure, shortened: as §4
Klebsiella pneumoniae [24] = test: Synergistic antibacterial activity against Klebsiella pneumoniae NCTC 13368 assessed as rifampicin MIC at <=0.25 times MIC incubated for overnight by microbroth dilution checkerboard assay; assay type: functional; procedure, shortened: as §4
Pseudomonas aeruginosa [25] = test: Synergistic antibacterial activity against Pseudomonas aeruginosa NCTC 13437 assessed as rifampicin MIC at <=0.25 times MIC incubated for overnight by microbroth dilution checkerboard assay; assay type: functional; procedure, shortened: as §3
Acinetobacter baumannii [26] = test: Synergistic antibacterial activity against Acinetobacter baumannii AYE assessed as fold change in rifampicin MIC at <=0.25 times MIC incubated for overnight by microbroth dilution checkerboard assay relative to rifampicin alone; assay type: functional; procedure, shortened: as §4

Compound	MIC (Pseudomonas aeruginosa [1]) [µg/mL]	MIC (Escherichia coli [2]) [µg/mL]	MIC (Enterococcus faecium) [µg/mL]	MIC (Klebsiella pneumoniae [3]) [µg/mL]	MIC (Klebsiella pneumoniae [4]) [µg/mL]	MIC (Enterococcus faecalis [5]) [µg/mL]	MIC (Enterococcus faecalis [6]) [µg/mL]	MIC (Staphylococcus aureus [7]) [µg/mL]	MIC (Acinetobacter baumannii [8]) [µg/mL]	MIC (Staphylococcus aureus [9]) [µg/mL]	MIC (Acinetobacter baumannii [10]) [µg/mL]	MIC (Staphylococcus aureus [11]) [µg/mL]	MIC (Pseudomonas aeruginosa [12]) [µg/mL]	MIC (Staphylococcus aureus [13]) [µg/mL]	fold change (FC) (Pseudomonas aeruginosa [14])	fold change (FC) (Acinetobacter baumannii [15])	MIC (Klebsiella pneumoniae [16]) [µg/mL]	fold change (FC) (Escherichia coli [17])	MIC (Acinetobacter baumannii [18]) [µg/mL]	MIC (Escherichia coli [19]) [µg/mL]	other results
CCCCCCCC/C=C\CCCCCCCCNC(=N)NCCCCCCCCNC(=N)NCCCCCCCC/C=C\CCCCCCCC	> 128	128 (≈ 176 µM)	32 (≈ 43.9 µM)	> 128	> 128	64 (≈ 87.8 µM)	> 64	64 (≈ 87.8 µM)	128 (≈ 176 µM)	> 64	> 128	64 (≈ 87.8 µM)	> 128	32 (≈ 43.9 µM)							
CCCCC/C=C\C/C=C\CCCCCCCCNC(=N)NCCCCNC(=N)N	64 (≈ 152 µM)	8 (≈ 19 µM)	8 (≈ 19 µM)	> 64	32 (≈ 76.1 µM)	8 (≈ 19 µM)	8 (≈ 19 µM)	4 (≈ 9.51 µM)	32 (≈ 76.1 µM)	4 (≈ 9.51 µM)	> 64	4 (≈ 9.51 µM)	64 (≈ 152 µM)	4 (≈ 9.51 µM)	>=4	>=4	≤ 0.125	>=4	≤ 0.125	4	fold change (FC) (Pseudomonas aeruginosa [20]): >=4; fold change (FC) (Klebsiella pneumoniae [21]): >=4; MIC (Pseudomonas aeruginosa [22]): 2 µg/mL; MIC (Acinetobacter baumannii [23]): ≤ 0.125 µg/mL; MIC (Klebsiella pneumoniae [24]): ≤ 0.125 µg/mL; MIC (Pseudomonas aeruginosa [25]): 4 µg/mL; fold change (FC) (Acinetobacter baumannii [26]): >=4
NCCCCCCCCN=C(N)N	> 128	128 (≈ 687 µM)	> 128	> 128	> 128	> 128	> 128	128 (≈ 687 µM)	> 128	> 128	> 128	128 (≈ 687 µM)	> 128	> 128	0	>=4	16	0	4	16	fold change (FC) (Pseudomonas aeruginosa [20]): 0; fold change (FC) (Klebsiella pneumoniae [21]): 0; MIC (Pseudomonas aeruginosa [22]): 32 µg/mL; MIC (Acinetobacter baumannii [23]): 1 µg/mL; MIC (Klebsiella pneumoniae [24]): 32 µg/mL; MIC (Pseudomonas aeruginosa [25]): 32 µg/mL; fold change (FC) (Acinetobacter baumannii [26]): >=4
CCCCCCCCCCNC(=N)NCCCC		16 (≈ 62.6 µM)		16 (≈ 62.6 µM)					16 (≈ 62.6 µM)		16 (≈ 62.6 µM)				0	>=4	≤ 0.125	>=4	≤ 0.125	≤ 0.125	fold change (FC) (Pseudomonas aeruginosa [20]): 0; fold change (FC) (Klebsiella pneumoniae [21]): >=4; MIC (Pseudomonas aeruginosa [22]): 16 µg/mL; MIC (Acinetobacter baumannii [23]): ≤ 0.125 µg/mL; MIC (Klebsiella pneumoniae [24]): ≤ 0.125 µg/mL; MIC (Pseudomonas aeruginosa [25]): 16 µg/mL; fold change (FC) (Acinetobacter baumannii [26]): >=4
CCCCCCCC/C=C\CCCCCCCCNC(=N)NCCCCCCCCN	> 128	16 (≈ 36.6 µM)	4 (≈ 9.16 µM)	32 (≈ 73.3 µM)	> 128	4 (≈ 9.16 µM)	2 (≈ 4.58 µM)	2 (≈ 4.58 µM)	8 (≈ 18.3 µM)	4 (≈ 9.16 µM)	32 (≈ 73.3 µM)	4 (≈ 9.16 µM)	> 128	4 (≈ 9.16 µM)							
CCCCCCCC/C=C\CCCCCCCCNC(=N)NCCN(CCN)CCN	32 (≈ 72.9 µM)	8 (≈ 18.2 µM)	4 (≈ 9.12 µM)	> 128	> 128	4 (≈ 9.12 µM)	4 (≈ 9.12 µM)	4 (≈ 9.12 µM)	64 (≈ 146 µM)	4 (≈ 9.12 µM)	128 (≈ 292 µM)	8 (≈ 18.2 µM)	64 (≈ 146 µM)	4 (≈ 9.12 µM)							

Reference: ChEMBL document CHEMBL5357066, “Development of Novel Membrane Disrupting Lipoguanidine Compounds Sensitizing Gram-Negative Bacteria to Antibiotics” (ACS Med Chem Lett, 2024)
